# CSN inh – CSN deneddylation inhibition | inhibition, % at 12.5 µM | actives 0.38% (n = 360,000) | Q92905 | Purified CSN, SCF-Nedd8-OG deneddylation, fluorescence polarization | AID 651999;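 active means pattern-corrected inhibition above about 35%, with an unprinted fluorescence ratio check between 0.5 and 1.5, limit read from the data, passing the limit was not always enough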;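 further: 0% = enzyme with substrate and 100% = substrate without enzyme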
#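 Assay system: Purified human Csn5 enzyme expressed in HEK293T cells | Amount: Enzyme 0.24 nM | Measured by: Fluorescence polarization readout | Medium: Tris/NaCl/DTT buffer, pH 7.5 | Compound dosing: One concentration, 12.5 µM, 0.25% DMSO | Times: 90 min incubation of compound, enzyme and substrate at room temperature | Control set: no-enzyme wells high, enzyme-with-substrate wells low | Read-out: % inhibition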
# Myeloid diff MLP – myeloid differentiation induction; AID 624256; calls only at 10 µM; actives 1% (n = 360,000); ER-HoxA9 myeloid progenitors, lysozyme-GFP differentiation, flow cytometry;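 active means normalized GFP-positive differentiation at or above the plate's own cutoff, the solvent-only control mean plus 3 SD; inconclusive means no clear call, values can overlap the other calls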;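 further: cells exposed to compound for four days before flow analysis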
# HNF4A DNA FP – change in binding of human HNF4 alpha to DNA; P41235; HNF4a-FITC DNA binding, fluorescence polarization, 1 h; activity change, % at 10 µM; actives 0.3% (n = 360,000); AID 1224865; in the data active means activity change above about 30%, passing the limit was not always enough
# Target sequence (P41235 whole entry, looked up): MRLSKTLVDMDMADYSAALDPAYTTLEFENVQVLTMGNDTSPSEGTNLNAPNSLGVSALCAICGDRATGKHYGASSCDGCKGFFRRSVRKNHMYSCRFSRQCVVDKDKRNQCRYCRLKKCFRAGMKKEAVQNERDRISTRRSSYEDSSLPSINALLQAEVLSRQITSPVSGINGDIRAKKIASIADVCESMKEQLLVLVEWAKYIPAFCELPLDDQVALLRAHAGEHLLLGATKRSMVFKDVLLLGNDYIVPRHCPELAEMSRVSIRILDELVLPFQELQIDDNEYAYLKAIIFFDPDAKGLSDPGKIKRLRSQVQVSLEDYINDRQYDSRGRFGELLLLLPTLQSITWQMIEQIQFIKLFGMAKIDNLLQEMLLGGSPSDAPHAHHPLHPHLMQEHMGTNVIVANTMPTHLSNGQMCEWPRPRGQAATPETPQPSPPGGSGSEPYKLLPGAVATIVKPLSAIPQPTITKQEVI
# Granule exo inh – blocks lytic granule exocytosis | inhibition, % at 10 µM | AID 651702 | actives 0.66% (n = 360,000) | TALL-104 LAMP-1 surface exposure, flow cytometry; cells stimulated with thapsigargin and PMA;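 active means inhibition above about 55%, limit read from the data; inconclusive means no clear call, values can overlap the other calls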
# CSN5 deneddyl – Csn5 (human) deneddylation inhibition, single-concentration validation; shares compounds with CSN inh; Csn5 deneddylation of SCF-Nedd8OG, fluorescence polarization, 90 min; inhibition, % at 16.6 µM; actives 62% (n = 540); in the data active means inhibition above about 50%;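 further: 0% = DMSO with enzyme and 100% = no enzyme wells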
# MMP2 cntr CSN – blocks human MMP-2 in a CSN deneddylation counter-screen; actives 33% (n = 540); inhibition, % at 16.6 µM; shares compounds with CSN inh; recombinant MMP-2, FRET substrate fluorescence, 60 min;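 active means corrected plate-normalized z-score of 5 or more, or -5 or less, or inhibition of 15% or more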;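 further: plate controls were DMSO wells with enzyme for no effect and buffer wells lacking MMP-2 for full effect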
# Thrombin cntr – blocks bovine thrombin in a CSN deneddylation counter-screen; shares compounds with CSN inh; bovine thrombin cleavage of Ub4-pepOG, fluorescence polarization; inhibition, % at 16.6 µM; actives 49% (n = 540); AID 720656;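 active means inhibition at or above a set limit, with a fluorescence interference ratio between 0.5 and a set maximum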
# An asterisk follows results filed as active; i = inactive; u = inconclusive; x = no result shown; + = active, no number; ! = not active in a repeat. Hits are enriched below; roughly 2.2% of the tested compounds scored in any of these assays.
SMILES,CSN inh,Myeloid diff MLP,HNF4A DNA FP,Granule exo inh,CSN5 deneddyl,MMP2 cntr CSN,Thrombin cntr
CCSC(=O)N1c2ccc(OC)cc2C=CC1C#N (centres undefined),-1,x,-5,-4,x,x,x
N#C/C(=C/c1ccc(N2CCOCC2)o1)c1ccc(Br)cc1,80*,+,112,67*,+,-37*,-51
COc1cccc(NC(=O)Nc2ccncc2)c1,2,i,0,3,x,x,x
CC(C)(C)c1ccc(Cn2c(=N)n(CC(O)c3ccco3)c3ccccc32)cc1 (centres undefined),68*,i,31,1,92*,-6,2
O=C(O)CN1C(=O)/C(=C\c2cc(Br)ccc2OCc2ccccc2Cl)SC1=S,38*,i,-2,10,26,8,2
COc1ccc(C(=O)NC(=O)CSc2nc3nc(C)cc(C)n3n2)cc1,6,i,0,-6,x,x,x
Cc1csc(NC(=O)c2ccc3nc[nH]c3c2)n1,-1,i,0,-12,x,x,x
O=C1/C(=C\c2cc(Br)cc(Br)c2O)SC(=S)N1Cc1ccccc1,46*,i,17,-15,97*,7,13
O=C(COC(=O)c1c[nH]c2ccccc12)Nc1cccc(F)c1,1,i,8,14,x,x,x
O=c1oc(/C=C/c2ccc([N+](=O)[O-])s2)nc2ccccc12,50*,+,9,9,189*,1,25*
CC(NC(=O)C12CC3CC(CC(C3)C1)C2)C(=O)NN=Cc1ccc([N+](=O)[O-])o1 (centres undefined),0,i,2,-2,x,x,x
COc1ccccc1Nc1cc2cc(Br)ccc2c(=O)[nH]1,53*,+,4,7,70*,10,-25
CCO[C@@H]1OC(C(=O)NC2CC2)=C[C@H](c2c[nH]c3ccccc23)[C@H]1CCCO,6,i,2,2,x,x,x
COc1cc2c(C#N)c(N3CCCC3)nc(N)c2c(N)n1,35*!,i,26,-7,67*,-45*,-41
Cc1nc(SCc2nc3cc(Cl)c(F)cc3[nH]2)c2oc3ccccc3c2n1,36*,i,6,-8,86*,-4,14
O=C1CCN(Cc2ccccc2)S(=O)(=O)c2c(F)cc(F)cc21,1,i,5,-3,x,x,x
CCC(=O)Nc1ccc(C(=O)COC(=O)c2nc3nccc(C)n3n2)cc1,44*,i,-43,-4,x,15,10
O=C1C(=Cc2cn(-c3ccccc3)nc2-c2ccc(OCc3ccccc3)cc2)SC(=S)N1CCS(=O)(=O)O,29,i,-46,1,x,x,x
O=c1[nH]c(Nc2ccccc2)cc2cc(Br)ccc12,49*,i,1,-2,61*,3,-44
Cc1ccc(C(=O)NCCCNC(=O)COc2ccc(Cl)cc2)cn1,-1,i,1,-26,x,x,x
O=C(CSc1nc(-c2ccccc2)nc2c1Cc1ccccc1O2)Nc1ccc(C(=O)O)cc1,48*,i,-63,-1,60*,20*,10
Cc1ccc(C(=O)OCC(=O)NNC(=O)COc2ccc(Cl)cc2)c(O)c1,-1,i,-1,-9,x,x,x
CN(C)c1ccc(/C=C/c2ccc3ccccc3n2)cc1,50*,i,79,21,88*,-20,17*
CC1CCCCN1C(=O)c1ccc(CS(=O)(=O)Cc2ccccc2)cc1 (centres undefined),1,i,2,1,x,x,x
O=C1c2ccccc2C(=O)C1c1ccnc2ccccc12,6,u,9,-1,x,x,x
SMILES,CSN inh,Myeloid diff MLP,HNF4A DNA FP,Granule exo inh,CSN5 deneddyl,MMP2 cntr CSN,Thrombin cntr
C/C(=N/Nc1ccc([N+](=O)[O-])cc1)c1c[nH]c2ccccc12,43*,+,70*,9,69*,3,22*
COc1ccc(-c2nn(-c3ccccc3)cc2C(=O)NC(=S)N2CCOCC2)cc1OC,2,i,4,-5,x,x,x
COc1cc(C)c2c(c1C=O)Oc1c(c(C)c(O)c3c1C(O)OC3=O)OC2=O (centres undefined),38*,i,-47,19,50,13,8
COc1ccccc1-n1cc([C@@H]2C[C@H]3CN(c4ccccc4)C(=O)[C@]34CCCN24)cn1,54*,x,65*,1,69*,-3,37*
COC1C(CO)OC(n2c3c(Cl)cccc3c3c4c(c5c6cccc(Cl)c6[nH]c5c32)C(=O)NC4=O)C(O)C1O (centres undefined),80*,u,85,-7,197*,-19,5
COc1ccc(/C=C2\C(=O)NC(=S)N2C(=O)c2ccc(F)cc2)cc1,65*,i,72*,-2,x,-38*,-53
Cc1ccc(Cn2c(C(C)Nc3nc(-c4ccc(C)cc4)cs3)nc3cc(Cl)c(Cl)cc32)cc1 (centres undefined),38*,i,-44,23,55*,15*,8
O=C1/C(=C/c2ccc(O)cc2)SC(=S)N1CC1CCCO1 (centres undefined),94*,i,91*,-8,44,-22,46
CSc1nsc(N/N=C/c2ccc3c(c2)OCO3)c1C#N,-2,i,4,17,x,x,x
CCOC(=O)c1c(N)c(C#N)cn1-c1ccccc1,-7,i,-3,-1,x,x,x
C=C(C)Cn1c2ccc(NC(=S)NCc3ccccc3F)cc2c(=O)n1C,-5,i,0,16,x,x,x
CCCN(CC(=O)Nc1ccccc1C)C(=O)C1CCN(S(=O)(=O)c2ccc(C)c(C)c2)CC1,3,i,-2,0,x,x,x
CN(C)c1ccc(/C=C2/C[N+](C)(C)C/C(=C/c3ccc(N(C)C)cc3)C2=O)cc1,94*,x,19,-4,3,-41*,114*
Cc1cc(/C=C2\SC(=S)N(Cc3ccco3)C2=O)c(C)n1-c1cccnc1,79*,+,120,2,x,-7,-50
COc1ccccc1N(CC(=O)NC1CCCC1)S(=O)(=O)c1ccc(C)cc1,1,i,2,16,x,x,x
c1ccc(NN(Cc2ccccn2)c2ccccc2)cc1,2,i,-5,-3,x,x,x
CCS(=O)(=O)c1nn2c(N)c(/C=C3/C=CC(=O)C(OC)=C3)c(=O)nc2s1,44*,i,31,-1,55*,5,52*
Cc1cccc(N=C2NC(=O)/C(=C/C=C/c3ccco3)S2)c1,53*,i,2,-11,88*,-4,2
